Experimental data published in PubChem BioAssay AID624179 (Johns Hopkins Ion Channel Center, 2012).
pEC50: −log10 of the molar value.

tested on: HEK293 M3R/RGS4, carbachol calcium flux, Fluo4; experiment: RGS4 potentiator concentration-response, SAR follow-up, cell-based, HEK293 M3R/RGS4, calcium flux, SAR compounds (AID 624179)
Outline: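 System: HEK293 M3R cells with induced RGS4 | Buffer or medium: HBSS-HEPES assay buffer, pH 7.4 | Signal: Fluo-4 calcium fluorescence | Reagent: Carbachol at EC20 as calcium-mobilizing stimulus | Incubation: 20 min compound pre-incubation at room temperature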

Row | SMILES | pEC50
1 | CN(Cc1ccc(F)cc1)C(=O)C(c1ccccc1)c1ccccc1 | 5.66
2 | S=c1[nH]nc(-c2ccc(Cl)cc2)n1CC1CCCO1 (stereo not drawn) | 5.25
3 | O=C(CNc1ccccc1)c1ccc([N+](=O)[O-])cc1 | 5.20
4 | Cc1ccc(NC(=O)c2cc(-c3cccs3)nc3ccccc23)nc1 | 5.46
5 | CCN1CCCC1CNCc1ccccc1OCc1ccc(F)cc1 (stereo not drawn) | 5.14
6 | COC(=O)c1cccc(Nc2nc(-c3cccnc3)nc3ccccc23)c1 | 5.69
7 | O=C(Nc1ccccc1N1CCN(C(=O)c2ccccc2)CC1)c1ccc(Cl)o1 | 5.33
8 | COC(=O)C1CCCN(C(=O)c2cc(-c3ccc(C)cc3)nc3ccccc23)C1 (stereo not drawn) | 5.33
9 | Cc1ccc(S(=O)(=O)c2ccc(Oc3cccc(C)c3)cc2)cc1 | 5.56
10 | CCCCn1c(-c2csc(CCC)c2)n[nH]c1=S | 5.65
11 | O=C(CNC1CCCCCC1)Nc1ccc(S(=O)(=O)NC2CC2)cc1 | 5.23
12 | CC(C)Cn1c(-c2ccc(F)cc2)n[nH]c1=S | 5.50
13 | CCn1cc(CN2CCC(n3nccc3NC(=O)c3ccc(OC)cc3)CC2)cn1 | 5.53
